The text below walks through data of article PMC5694347 (Clinical cancer research : an official journal of the …, 2015).

Series [1] relates to patients with AML and myelodysplastic syndromes (MDS). Particulars: same dosing as schedule B (days 1, 4, 8, 11); cited from earlier work.
Series [2] deals with pevonedistat–NEDD8 adduct. In words: Bone marrow aspirate immunohistochemistry for pevonedistat–NEDD8 adduct. It counts as in vivo, human. Particulars: one patient treated at 25 mg/m^2, pre-dose and post-dose sample. In outline: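 Patients with marrow involvement received IV pevonedistat over 1 h. Marrow aspirates were taken at screening and 2–6 h after the cycle 1 dose on day 2 (schedule A) or day 4 (schedule B). Aspirates were clotted, formalin-fixed and paraffin-embedded. Adduct-specific antibody was applied 1 h at 37°C, then biotinylated goat anti-rabbit secondary 32 min at room temperature, with DAB detection. Slides were counterstained and whole-slide imaged at 20x.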

The nature of series [3]: Plasma pharmacokinetics, cycle 1. Particulars: human, in vivo.
A further series has as its system NRF-2. The experiment in a line: Skin punch biopsy immunohistochemistry, NRF-2. The class given is in vivo, human. Particulars: 19 patients, schedule A 25–147 mg/m^2, after second dose of cycle 1. In outline: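 IV infusion over 1 h. 2 mm skin punch biopsies were taken at screening and 3–6 h after the cycle 1 dose on day 2 (schedule A) or day 4 (schedule B). On 5 µm sections, CC1 antigen retrieval ran 20 min. Primary antibody was applied 1 h at room temperature, then alkaline phosphatase secondary 32 min, developed with NBT/BCIP. Slides were counterstained and imaged at 20x. Signal was percent stained area of the basal epithelial region.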

Series [4] deals with patients with relapsed and/or refractory lymphoma or MM. The experiment in a line: Phase I dose escalation: MTD and DLT determination. It counts as in vivo.

Marks after values point to notes of the source that are not given here.

A word on the clearance: it is the volume of plasma or blood freed of the substance per unit of time. Read a high clearance as a high capacity for elimination. The term half-life denotes the time needed for the level to fall by half in the phase considered. Lower therefore signals fast loss. As to `NS(=O)(=O)OC[C@@H]1C[C@@H](n2ccc3c(N[C@H]4CCc5ccccc54)ncnc32)C[C@@H]1O` [pevonedistat], the “MTD in AML/MDS patients” value in series [1] is given as 83 mg/m^2. Besides, in series [2], the “Pevonedistat–NEDD8 adduct in bone marrow aspirate” value is reported as “not detected”. The “Dose proportionality of mean Cmax and AUC0–24hr” value in series [3] is on record as “approximate dose-proportional increases”. In addition, the Cmax was 1683 (28) ng/mL in series [3] (110 mg/m2); 1500 ng/mL in series [3] (110 mg/m2, Cmax); 3751 (53) ng/mL in series [3] (196 mg/m2); 4560 ng/mL in series [3] (196 mg/m2, Cmax). Also, the Tmax in series [3] (110 mg/m2) is 1.08 h; in series [3] (110 mg/m2, Tmax) it was 1.02 h; in series [3] (196 mg/m2) it was 1.02 (0.9– 1.1) hr; in series [3] (196 mg/m2, Tmax) it was 1.1 h. Besides, the AUC0-τ in series [3] (196 mg/m2) is listed as 12,367 (13) ^c nghr/mL. Besides, in series [3] (196 mg/m2), the “Mean plasma elimination half-life” value was 8.5 h. The clearance in series [3] (196 mg/m2) is 472 mL/min. Also, the half-life in series [3] (196 mg/m2, Mean plasma elimination half-life) was around 8.5 h; in series [3] (196 mg/m2, Plasma elimination half-life, range), 7.7 to 9.1 h; in series [3] (196 mg/m2, t½ (terminal disposition half-life)), 8.5 h. In addition, the “NRF-2 expression in skin, median increase vs baseline” value in the series with NRF-2 worked out at 39.4 fold. Besides, the “NRF-2 expression in skin, range of increase vs baseline” value in the series with NRF-2 is on record as 0–1483 fold. Also, the “DLTs at 261 mg/m^2” value in series [4] (in vivo) is reported as “no DLTs were observed”. The “Maximum tolerated dose (MTD)” value in series [4] (schedule A: IV days 1, 2, 8, 9 of 21-day cycles) is recorded as 110 mg/m^2.
